Reference: ChEMBL document CHEMBL4840316, “Structure-based screening for the discovery of 1,2,4-oxadiazoles as promising hits for the development of new anti-inflammatory agents interfering with eicosanoid biosynthesis pathways” (Eur J Med Chem, 2021)
Active and inactive are the calls of the source. No cut-off for these calls is given here.

Tests used:
Mus musculus [1] = assay: Antiinflammatory activity in zymosan-induced CD-1 mouse peritonitis model assessed as reduction in zymosan-induced neutrophil recruitment at 10 mg/kg, ip treated with compound for 30 mins after 4 hrs zymosan stimulation by ELISA; assay type: functional, organism-based
Summary of the method: (§1)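 Male CD-1 mice (10–14 wk, 25–30 g), n = 6/group, injected i.p. with boiled zymosan A (500 mg/kg in PBS). Compound (0.1–10 mg/kg, DMSO/saline 1:3) given i.p. 30 min afterwards. Peritoneal lavage with 2 mL PBS at 4 or 24 h. Total leukocytes counted by automated counter with trypan blue, normalized to exudate. Mean ± S.D.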

Mus musculus [2] = assay: Antiinflammatory activity in zymosan-induced CD-1 mouse peritonitis model assessed as reduction in zymosan-induced neutrophil recruitment at 1 mg/kg, ip treated with compound for 30 mins after 4 hrs zymosan stimulation by ELISA; assay type: functional, organism-based; summary of the method: as §1
Mus musculus [3] = assay: Antiinflammatory activity in zymosan-induced CD-1 mouse peritonitis model assessed as reduction in zymosan-induced IL-1beta level in peritoneal exudate at 10 mg/kg, ip treated with compound for 30 mins after 24 hrs zymosan stimulation by ELISA; assay type: functional, organism-based
Summary of the method: (§2)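 Male CD-1 mice (10–14 wk, 25–30 g), n = 6/group. Zymosan A (500 mg/kg in PBS, boiled) given i.p.; test compound (0.1–10 mg/kg in DMSO/saline 1:3) i.p. 30 min later. Exudates collected by 2 mL PBS lavage at 4 or 24 h. Cells spun at 4 °C and cytokines in supernatant measured by sandwich ELISA at 450 nm. Values normalized to exudate levels, mean ± S.D.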

Mus musculus [4] = assay: Effect on IL-6 level in zymosan-induced CD-1 mouse peritonitis model in peritoneal exudate at 10 mg/kg, ip treated with compound for 30 mins after 4 to 24 hrs zymosan stimulation by ELISA; assay type: functional, organism-based; summary of the method: as §2
Mus musculus [5] = assay: Antiinflammatory activity in zymosan-induced CD-1 mouse peritonitis model assessed as reduction in zymosan-induced TNF-alpha level in peritoneal exudate at 10 mg/kg, ip treated with compound for 30 mins after 4 hrs zymosan stimulation by ELISA; assay type: functional, organism-based; summary of the method: as §2
Mus musculus [6] = assay: Antiinflammatory activity in zymosan-induced CD-1 mouse peritonitis model assessed as reduction in zymosan-induced TNF-alpha level in peritoneal exudate at 10 mg/kg, ip treated with compound for 30 mins after 24 hrs zymosan stimulation by ELISA; assay type: functional, organism-based; summary of the method: as §2
Prostaglandin E synthase = molecular target: T1, Prostaglandin E synthase (Homo sapiens, UniProt O14684); assay: Inhibition of mPGES-1 obtained from IL-beta stimulated human A549 cells microsomes assessed as residual activity by measuring conversion of PGH2 to PGE2 by cell-free RP-HPLC method; design: species or system Microsome
T1 sequence (O14684 whole entry): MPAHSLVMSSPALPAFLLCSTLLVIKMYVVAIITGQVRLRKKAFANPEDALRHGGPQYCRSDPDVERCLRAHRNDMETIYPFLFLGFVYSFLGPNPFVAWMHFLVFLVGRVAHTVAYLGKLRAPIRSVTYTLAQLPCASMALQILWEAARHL
Summary of the method: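 Microsomes from A549 cells stimulated with IL-1β (1 ng/ml) for 48 h. Diluted in 0.1 M potassium phosphate pH 7.4 with 2.5 mM glutathione. Pre-incubated 15 min on ice with compound (single 10 µM, or 0.03–10 µM for the curve) or 1% DMSO. 20 µM PGH2 added for 1 min; stopped with FeCl3/citric acid containing 11β-PGE2 standard. PGE2 measured by SPE and RP-HPLC. n = 3.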

Mus musculus [7] = assay: Antiinflammatory activity in zymosan-induced CD-1 mouse peritonitis model assessed as reduction in zymosan-induced IL-1beta level in peritoneal exudate at 10 mg/kg, ip treated with compound for 30 mins after 4 hrs zymosan stimulation by ELISA; assay type: functional, organism-based; summary of the method: as §2
Mus musculus [8] = assay: Effect on IL-10 level in zymosan-induced CD-1 mouse peritonitis model in peritoneal exudate at 10 mg/kg, ip treated with compound for 30 mins after 4 to 24 hrs zymosan stimulation by ELISA; assay type: functional, organism-based; summary of the method: as §2
[9] = molecular target: T2, Prostaglandin G/H synthase 1 (Ovis aries) (UniProt P05979); assay: Inhibition of ovine COX-1 assessed as residual activity at 10 uM using arachidonic acid as substrate preincubated for 5 mins followed by substrate addition and measured after 5 mins by RP-HPLC method relative to control
T2 sequence (whole entry): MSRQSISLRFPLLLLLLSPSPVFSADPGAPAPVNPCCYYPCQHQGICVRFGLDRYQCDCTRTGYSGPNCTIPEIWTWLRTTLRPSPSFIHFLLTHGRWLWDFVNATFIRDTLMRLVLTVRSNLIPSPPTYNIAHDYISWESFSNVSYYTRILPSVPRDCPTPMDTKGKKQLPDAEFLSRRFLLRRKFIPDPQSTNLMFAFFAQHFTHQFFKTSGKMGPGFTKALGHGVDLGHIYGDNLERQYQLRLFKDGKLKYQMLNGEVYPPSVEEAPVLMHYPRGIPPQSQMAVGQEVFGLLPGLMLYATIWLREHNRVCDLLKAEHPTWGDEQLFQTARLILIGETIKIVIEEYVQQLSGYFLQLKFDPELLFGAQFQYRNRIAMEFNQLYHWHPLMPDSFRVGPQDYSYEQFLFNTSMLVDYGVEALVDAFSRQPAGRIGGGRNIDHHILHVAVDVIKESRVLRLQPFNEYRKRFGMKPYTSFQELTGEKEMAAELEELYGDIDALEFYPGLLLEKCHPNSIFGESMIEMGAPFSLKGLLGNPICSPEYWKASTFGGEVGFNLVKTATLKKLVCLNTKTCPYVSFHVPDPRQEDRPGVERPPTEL
Summary of the method: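 Ovine COX-1 (50 U/mL) or human recombinant COX-2 (20 U/mL) in 100 mM Tris pH 8 with 5 mM glutathione, 100 µM EDTA and 5 µM hemoglobin. Pre-incubated with compound or 0.1% DMSO for 5 min at room temperature, then 1 min at 37 °C. Started with AA (5 µM for COX-1, 2 µM for COX-2), run 5 min at 37 °C. 12-HHT measured by RP-HPLC.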

| IC50 (Prostaglandin E synthase) | Activity [9] | SMILES | Activity (Mus musculus [1]) | Activity (Mus musculus [2]) | Activity (Mus musculus [3]) | Activity (Mus musculus [4]) | Activity (Mus musculus [5]) | Activity (Mus musculus [6]) | Activity (Mus musculus [7]) | Activity (Mus musculus [8]) |
| --- | --- | --- | --- | --- | --- | --- | --- | --- | --- | --- |
| 3.6 µM | – | Oc1c(F)c(F)cc(-c2nc(-c3ccc(-c4ccsc4)cc3)no2)c1F | Active | Active | Active | inactive | Active | Active | Active | inactive |
| – | 47.7% | Oc1cccc(CCc2nc(-c3ccc(-c4ccsc4)cc3)no2)c1 | – | – | – | – | – | – | – | – |
